Calls of active or inactive are those of the source. The calls are words filed in the database; no cut-off is given here.
How the values were obtained:
[1] = molecular target: T1, 3-oxo-5-alpha-steroid 4-dehydrogenase 1 (Rattus norvegicus, UniProt P24008); experiment: Inhibition of rat liver 5alpha-reductase type 1 assessed as conversion of [3H]testosterone to dihydrotestosterone
T1 sequence (P24008 whole entry): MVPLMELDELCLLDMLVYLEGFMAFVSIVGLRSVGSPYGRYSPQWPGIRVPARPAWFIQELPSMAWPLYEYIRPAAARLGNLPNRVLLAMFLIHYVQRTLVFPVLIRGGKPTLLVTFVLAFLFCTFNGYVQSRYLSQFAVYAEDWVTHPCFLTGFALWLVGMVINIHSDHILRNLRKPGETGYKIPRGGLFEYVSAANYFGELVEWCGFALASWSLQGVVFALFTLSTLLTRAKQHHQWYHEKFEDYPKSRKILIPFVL
Method in brief: (§1)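 Each reaction contained 1 mM DTT in 40 mM sodium phosphate, 2 nM [3H]T and 2 mM NADPH. Type 1 ran at pH 8.0 with 6.31 µM T added and 90 µg solubilized rat liver microsomal protein. Type 2 ran at pH 6.5 with 50 µg human prostate membrane protein. Inhibitors were tested at 1e-11–1e-3 M, in duplicate, 60 min at 37.5 °C. Reactions were stopped with dichloromethane, DHT separated by TLC and radioscanned, and IC50 taken from inhibition curves.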

[2] = molecular target: T2, 3-oxo-5-alpha-steroid 4-dehydrogenase 2 (Homo sapiens, UniProt P31213); experiment: Inhibition of human prostate 5alpha-reductase type 2 assessed as conversion of [3H]testosterone to dihydrotestosterone; parameters: species or system Prostate gland; method in brief: as §1
T2 sequence (P31213 whole entry): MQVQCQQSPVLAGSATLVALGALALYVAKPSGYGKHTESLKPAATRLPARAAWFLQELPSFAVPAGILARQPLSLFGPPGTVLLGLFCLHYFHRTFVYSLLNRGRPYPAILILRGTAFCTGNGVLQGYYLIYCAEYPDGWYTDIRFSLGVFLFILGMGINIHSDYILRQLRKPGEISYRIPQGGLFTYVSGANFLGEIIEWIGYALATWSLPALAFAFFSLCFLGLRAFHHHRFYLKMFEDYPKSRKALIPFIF

PC-3 = experiment: (§2) Cytotoxicity against human PC3 cells assessed as growth inhibition at 50 uM after 48 hrs by SRB assay; assay type: functional
Method in brief: (§3)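 PC-3 cells (NCI) were grown in RPMI-1640 with 10% FBS, 2 mM L-glutamine, antibiotics/amphotericin B and 1% nonessential amino acids at 37 °C in 5% CO2. Viability exceeded 95% (trypan blue). Cells were seeded at 5000–10000/well, given 24 h, then exposed 48 h to 50 µM compound. Cells were fixed in cold TCA, stained with 0.4% SRB and read at 515 nm after Tris solubilization. Inhibition = 100 − (sample/vehicle absorbance × 100).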

[3] = Cytotoxicity against Swiss mouse primary peritoneal macrophages assessed as growth inhibition at 50 uM after 48 hrs by MTT assay; settings: for growth inhibition (GI): peritoneal macrophage cell, 48 h, 50 µM; for inhibition at 48 h, 50 µM: Swiss, primary peritoneal macrophages, read-out: GI
[4] = as §2; assay type: functional; settings: PC-3, 48 h, read-out: GI; method in brief: as §3

| Compound | IC50 [1] | IC50 ([2]; read-out: IC50) | growth inhibition (GI) (PC-3) | growth inhibition (GI) [3] | IC50 ([1]; read-out: IC50) | IC50 [2] | inhibition of growth at 50 µM [4] | inhibition at 48 h, 50 µM [3] |
| --- | --- | --- | --- | --- | --- | --- | --- | --- |
| C[C@]12CC[C@H](OC(=O)C3CCCC3)CC1=CC[C@@H]1[C@@H]2CC[C@]2(C)C(Cl)=C(C=O)C[C@@H]12 | Not Active | 0.05 µM | inactive | Non-toxic | – | – | – | – |
| CC(=O)O[C@H]1CC[C@@]2(C)C(=CC[C@@H]3[C@@H]2CC[C@]2(C)C(Cl)=C(C=O)C[C@@H]32)C1 | Not Active | 0.05 µM | inactive | Non-toxic | – | – | – | – |
| CC(C)(C)NC(=O)[C@H]1CC[C@H]2[C@@H]3CC[C@H]4NC(=O)C=C[C@]4(C)[C@H]3CC[C@]12C [FINASTERIDE] | – | – | inactive | Non-toxic | 630 µM | – | – | – |
| C[C@]12CC[C@H](OC(=O)c3ccc(I)cc3)CC1=CC[C@@H]1[C@@H]2CC[C@]2(C)C(n3ccnc3)=C(C=O)C[C@@H]12 | – | – | inactive | Non-toxic | 300 µM | Not Active | – | – |
| CC(=O)N1CCN(c2ccc(OCC3COC(Cn4ccnc4)(c4ccc(Cl)cc4Cl)O3)cc2)CC1 (stereo not given) [KETOCONAZOLE] | – | – | – | – | – | Not Active | 85.4% | 41.5% |
| C[C@]12CC[C@H](OC(=O)c3ccc(F)cc3)CC1=CC[C@@H]1[C@@H]2CC[C@]2(C)C(n3ccnc3)=C(C=O)C[C@@H]12 | – | – | – | – | 320 µM | Not Active | 100% | 30.1% |
| C[C@]12CC[C@H](OC(=O)C3CCCCCC3)CC1=CC[C@@H]1[C@@H]2CC[C@]2(C)C(n3ccnc3)=C(C=O)C[C@@H]12 | – | – | inactive | Non-toxic | 320 µM | Not Active | – | – |
| C[C@]12CC[C@H](OC(=O)c3ccc(Cl)cc3)CC1=CC[C@@H]1[C@@H]2CC[C@]2(C)C(n3ccnc3)=C(C=O)C[C@@H]12 | – | – | – | – | 100 µM | Not Active | 98.2% | 29.2% |
| C[C@]12CC[C@H](OC(=O)C3CCCCC3)CC1=CC[C@@H]1[C@@H]2CC[C@]2(C)C(n3ccnc3)=C(C=O)C[C@@H]12 | – | – | inactive | Non-toxic | 300 µM | Not Active | – | – |
| C[C@]12CC[C@H](OC(=O)c3ccc(Br)cc3)CC1=CC[C@@H]1[C@@H]2CC[C@]2(C)C(n3ccnc3)=C(C=O)C[C@@H]12 | – | – | – | – | 94.5 µM | Not Active | 100% | 40.3% |
| C[C@]12CC[C@H](OC(=O)C3CCCCCC3)CC1=CC[C@@H]1[C@@H]2CC[C@]2(C)C(Cl)=C(C=O)C[C@@H]12 | Not Active | 0.015 µM | inactive | Non-toxic | – | – | – | – |
| C[C@]12CC[C@H](OC(=O)C3CCCC3)CC1=CC[C@@H]1[C@@H]2CC[C@]2(C)C(n3ccnc3)=C(C=O)C[C@@H]12 | – | – | inactive | Non-toxic | 265 µM | Not Active | – | – |
| C[C@]12CC[C@H](OC(=O)C3CCC3)CC1=CC[C@@H]1[C@@H]2CC[C@]2(C)C(n3ccnc3)=C(C=O)C[C@@H]12 | – | – | inactive | Non-toxic | 250 µM | Not Active | – | – |
| C[C@]12CC[C@H](OC(=O)C3CC3)CC1=CC[C@@H]1[C@@H]2CC[C@]2(C)C(Cl)=C(C=O)C[C@@H]12 | Not Active | 0.0032 µM | inactive | Non-toxic | – | – | – | – |
| C[C@]12CC[C@H](OC(=O)C3CCC3)CC1=CC[C@@H]1[C@@H]2CC[C@]2(C)C(Cl)=C(C=O)C[C@@H]12 | Not Active | 0.013 µM | inactive | Non-toxic | – | – | – | – |
| C[C@]12CC[C@H](OC(=O)C3CC3)CC1=CC[C@@H]1[C@@H]2CC[C@]2(C)C(n3ccnc3)=C(C=O)C[C@@H]12 | – | – | – | – | 200 µM | Not Active | 100% | 41.5% |
| CC(=O)O[C@H]1CC[C@@]2(C)C(=CC[C@@H]3[C@@H]2CC[C@]2(C)C(n4ccnc4)=C(C=O)C[C@@H]32)C1 | Not Active | – | – | – | – | Not Active | 56.5% | 36.2% |
| C[C@]12CC[C@H](OC(=O)C3CCCCC3)CC1=CC[C@@H]1[C@@H]2CC[C@]2(C)C(Cl)=C(C=O)C[C@@H]12 | Not Active | 0.008 µM | inactive | Non-toxic | – | – | – | – |

From ChEMBL document CHEMBL3351945, “Effect of dehydroepiandrosterone derivatives on the activity of 5α-reductase isoenzymes and on cancer cell line PC-3” (Bioorg Med Chem, 2014)
